Active and inactive are the calls of the source. The calls are words filed in the database; no cut-off is given here.
Legend:
RAW264.7 [1] = assay: Anti-inflammatory activity in mouse RAW264.7 cells assessed as reduction in Cox2 mRNA expression at 25 uM pre-incubated for 1 hr before […] for 18 hrs by qRT-PCR analysis; assay type: functional, cell-based
In short: (§1)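 RAW 264.7 murine macrophages grown in RPMI 1640 with 10% FBS, penicillin/streptomycin, 37 °C, 5% CO2. Seeded at 5.0 × 10^5 cells/well and held 24 h, then given 25 μM compound for 1 h before LPS (1 µg/mL) for a further 18 h. Total RNA was extracted, 500 ng was reverse-transcribed to cDNA, and target mRNA was quantified by qRT-PCR.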

RAW264.7 [2] = assay: Anti-inflammatory activity in mouse RAW264.7 cells assessed as reduction in iNOS mRNA expression at 25 uM pre-incubated for 1 hr before […] for 18 hrs by qRT-PCR analysis; assay type: functional, cell-based; in short: as §1
RAW264.7 [3] = assay: Anti-inflammatory activity in mouse RAW264.7 cells assessed as reduction in NFkappaB mRNA expression at 25 uM pre-incubated for 1 hr before […] for 18 hrs by qRT-PCR analysis; assay type: functional, cell-based; in short: as §1
RAW264.7 [4] = assay: Anti-inflammatory activity in mouse RAW264.7 cells assessed as reduction in IL-1beta mRNA expression at 25 uM pre-incubated for 1 hr before […] for 18 hrs by qRT-PCR analysis; assay type: functional, cell-based; in short: as §1
RAW264.7 [5] = assay: Anti-inflammatory activity in mouse RAW264.7 cells assessed as reduction in TNFalpha mRNA expression at 25 uM pre-incubated for 1 hr before […] for 18 hrs by qRT-PCR analysis; assay type: functional, cell-based; in short: as §1
[6] = target: Alpha amylase (Homo sapiens) (UniProt P0DUB6); assay: Inhibition of alpha-amylase (unknown origin) assessed as reduction in conversion of starch to glucose at 0.87 mM incubated for 1 hr relative to control
In short: (§2)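 α-Amylase inhibition was measured by a published protocol with minor modifications. Test compounds were added at 10 and 20 µL, stated as equivalent to 0.43 and 0.86 mM. Acarbose was used at 0.067 and 0.13 mM. Runs were in triplicate with three biological replications and averaged, reported as mean ± SD with one-way ANOVA.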

Saccharomyces cerevisiae = assay: Inhibition of Saccharomyces cerevisiae alpha-glucosidase at 1.3 mM pre-incubated for 15 mins before p-nitrophenyl alpha-D-glucopyranoside substrate addition and measured after 30 mins
In short: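 The enzyme was Saccharomyces cerevisiae α-glucosidase, assayed by a published protocol with slight modifications. Each compound was tested at two levels, 10 and 20 µL. Acarbose served as positive control. Runs were in triplicate with three biological replications, reported as mean ± SD and analysed by one-way ANOVA.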

RAW264.7 [7] = assay: Anti-inflammatory activity in mouse RAW264.7 cells assessed as reduction in IL6 mRNA expression at 25 uM pre-incubated for 1 hr before […] for 18 hrs by qRT-PCR analysis; assay type: functional, cell-based; in short: as §1
[8] = target: Alpha amylase (Homo sapiens) (UniProt P0DUB6); assay: Inhibition of alpha-amylase (unknown origin) assessed as reduction in conversion of starch to glucose at 0.13 mM incubated for 1 hr relative to control; in short: as §2

Alpha amylase (Homo sapiens), sequence (P0DUB6 whole entry, looked up): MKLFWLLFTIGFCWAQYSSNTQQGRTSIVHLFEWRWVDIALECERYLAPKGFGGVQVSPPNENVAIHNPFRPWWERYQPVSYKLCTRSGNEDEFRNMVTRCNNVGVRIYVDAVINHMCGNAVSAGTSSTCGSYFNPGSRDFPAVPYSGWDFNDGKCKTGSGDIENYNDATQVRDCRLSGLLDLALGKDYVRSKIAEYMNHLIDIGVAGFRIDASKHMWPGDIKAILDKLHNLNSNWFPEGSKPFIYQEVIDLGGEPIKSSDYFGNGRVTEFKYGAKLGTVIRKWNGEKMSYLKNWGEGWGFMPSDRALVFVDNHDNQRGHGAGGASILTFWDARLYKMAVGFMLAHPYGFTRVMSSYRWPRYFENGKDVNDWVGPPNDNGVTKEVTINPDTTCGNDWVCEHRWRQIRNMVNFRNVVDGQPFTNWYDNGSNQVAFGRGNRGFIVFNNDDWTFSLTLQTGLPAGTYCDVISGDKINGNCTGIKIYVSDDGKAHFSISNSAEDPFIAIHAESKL

inhibition [6] [%]	inhibition (Saccharomyces cerevisiae) [%]	inhibition [8] [%]	SMILES	inhibition (RAW264.7 [1])	inhibition (RAW264.7 [2])	inhibition (RAW264.7 [3])	inhibition (RAW264.7 [4])	inhibition (RAW264.7 [5])	inhibition (RAW264.7 [7])
63.5	35.9		COC(C)(C)/C=C/C[C@@H](C)[C@H]1CC[C@@]2(C)[C@@H]3C=C[C@@]45OC[C@]3(CC[C@]12C)[C@@H]4CC[C@H](O[C@@H]1O[C@H](CO)[C@@H](O)[C@H](O)[C@H]1O)C5(C)C [MOMORDICOSIDE F1]	Active	Active	Active	Active	Active	
63.7	42.4		C[C@H](C/C=C/C(C)(C)O)[C@H]1CC[C@@]2(C)[C@@H]3C=C[C@@]45OC[C@]3(CC[C@]12C)[C@@H]4CC[C@H](O[C@@H]1O[C@H](CO)[C@@H](O)[C@@H](O)[C@H]1O)C5(C)C [MOMORDICOSIDE F2]		Active	Active	Active		
64.2	35.1		C[C@H](C/C=C/C(C)(C)O)[C@H]1CC[C@@]2(C)[C@@H]3C=C[C@@]45OC[C@]3(CC[C@]12C)[C@@H]4CC[C@H](O[C@@H]1O[C@H](CO)[C@@H](O)[C@H](O)[C@H]1O)C5(C)C [MOMORDICOSIDE I]	Active	Active	Active	Active		Active
69	47.5		COC(C)(C)/C=C/C[C@@H](C)[C@H]1CC[C@@]2(C)[C@@H]3[C@@H](O[C@@H]4O[C@H](CO)[C@@H](O)[C@H](O)[C@H]4O)C=C4[C@@H](CC[C@H](O)C4(C)C)[C@]3(C=O)CC[C@]12C	Active	Active	Active	Active		inactive
66.4	49.4		C[C@H](CC(O)C(O)C(C)(C)O)[C@H]1CC[C@@]2(C)[C@@H]3C=C[C@@]45OC[C@]3(CC[C@]12C)[C@@H]4CC[C@H](O[C@@H]1O[C@H](CO)[C@@H](O)[C@@H](O)[C@H]1O)C5(C)C (some centres not stated)	Active	Active	Active	Active		Active
60.7	56.4		O=C(O)c1cc(O[C@@H]2OC[C@@H](O)[C@H](O)[C@H]2O)ccc1O	Active	Active	Active	Active		Active
70.5	48.5		COC(C)(C)/C=C/C[C@@H](C)[C@H]1CC[C@@]2(C)[C@@H]3C=C[C@@]45OC[C@]3(CC[C@]12C)[C@@H]4CC[C@H](O[C@@H]1O[C@H](CO)[C@@H](O)[C@@H](O)[C@H]1O)C5(C)C		Active	Active	Active	Active	
		88	C[C@H]1O[C@H](O[C@H]2[C@H](O)[C@@H](O)[C@@H](O[C@H]3[C@H](O)[C@@H](O)C(O)O[C@@H]3CO)O[C@@H]2CO)[C@H](O)[C@@H](O)[C@@H]1N[C@H]1C=C(CO)[C@@H](O)[C@H](O)[C@H]1O (some centres not stated)						

From ChEMBL document CHEMBL4402512, “In vitro and in silico elucidation of antidiabetic and anti-inflammatory activities of bioactive compounds from Momordica charantia L” (Bioorg Med Chem, 2019)
